Measured values from the RNAGym collection of RNA variant scans (doi:10.1126/science.aae0568).
Fewer inactive variants are shown than the library holds.

B1: tRNA (parent)
chain: GUUCCGUUGGCGUAAUGGUAACGCGUCUCCCUCCUAAGGAGAAGACUGCGGGUUCGAGUCCCGUACGGAACG

Variants of: B1
Experiment: yeast fitness relative to wild type (ratio to wild type); higher = fitter; tRNA-Arg(CCU), competitive growth, 37 C, YPD
Method in brief: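 Gene amplicons from the start population and from each of six end populations were read by 100-nucleotide paired-end sequencing. Those end populations came from pooled Saccharomyces cerevisiae strains carrying tRNA-Arg(CCU) gene variants at the native locus, competed in YPD at 37°C for 24 hours. Fitness relative to wild type was worked out from changes in genotype frequencies. Genotypes needed ≥ 100 starting reads, and estimates < 0.5 were set to 0.5.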

| Variant | yeast fitness |
| --- | --- |
| U7G A14U | 0.675 |
| U7G C60U G63C | 0.585 |
| U7C C11G C24A U47A U64C G67U | ≤ 0.5 |
| U7C U19G C61G C62U | 0.514 |
| U7C C27U A45U C66U | 0.617 |
| U7G A40C G67C | ≤ 0.5 |
| U7C C33A C49A | ≤ 0.5 |
| U7G C11G C34U G41A U64A | ≤ 0.5 |
| U7G C24G C27U C29A | 0.6 |
| U7C A37G A42C C49G C61U G63A | ≤ 0.5 |
| U7G C55G G68C | 0.6 |
| U7C C33U C49U A70U | ≤ 0.5 |
| U7G A14C A20G C22U C49G G56C A70G | ≤ 0.5 |
| U7C U28C G41A A42C G50C A70G | 0.572 |
| U7C A42C C55U | ≤ 0.5 |
| U7C C11G U13G C30U | ≤ 0.5 |
| U7C C60A | 0.674 |
| U7C C60G | 0.583 |
| U7C C60U | 0.785 |
| U7A U19A A69C | 0.502 |
| U7G A45C G51C U53C | ≤ 0.5 |
| U7C A36U G50C C60A | 0.57 |
| U7C A14G G17A A69U | 0.553 |
| U7C G25C A42G | 0.567 |

| Variant | yeast fitness |
| --- | --- |
| U7G C22U G51C G58A | ≤ 0.5 |
| U7G C33U | 0.749 |
| U7G C33G | 0.654 |
| U7G C11G C34U A40G G41A | ≤ 0.5 |
| U7G A14C G63C | ≤ 0.5 |
| U7G C61U A70G | 0.669 |
| U7G C27A | 0.744 |
| U7G A37U | 0.72 |
| U7G A37C | 0.757 |
| U7G A37G | 0.633 |
| U7C C30U C66G | ≤ 0.5 |
| U7G C11G C30G C33G G48C C60A | ≤ 0.5 |
| U7G A21U A40G G67A | ≤ 0.5 |
| U7C A36G A57U | 0.566 |
| U7C G9A C24G A45U C49A U53A | 0.681 |
| U7C C31U A36U A43C C55G | 0.539 |
| U7C A42G U54C | 0.549 |
| U7C C49U C55A | ≤ 0.5 |
| U7C C33A G58C G67A | 0.602 |
| U7C A36G | 0.888 |
| U7G A57U | 0.599 |
| U7C C22U C31A G38A C46G G67C | ≤ 0.5 |
| U7C G18A C30U C34A | ≤ 0.5 |
| U7C U35C A37C | 0.732 |

| Variant | yeast fitness |
| --- | --- |
| U7G A70G | 0.993 |
| U7C A14G U19G C29G C49A G52C G63A | ≤ 0.5 |
| U7C A37C A40C A45U A57C | 0.573 |
| U7C G25A C55A | ≤ 0.5 |
| U7C C11U U19G C29U U32C C34G G52C A70G | ≤ 0.5 |
| U7G C27U C33U A57U | ≤ 0.5 |
| U7C A14G G17A G48C A70U | ≤ 0.5 |
| U7C G25A U28A G48C A70C | ≤ 0.5 |
| U7C C11U C61U A65G G68C | ≤ 0.5 |
| U7C A20G A21G | 0.562 |
| U7C G38C C49A G56A C61G | ≤ 0.5 |
| U7A U16C G23A C24U U35A C60A A69C | ≤ 0.5 |
| U7G A37U A70U | 0.542 |
| U7G C46U C60A G67A | ≤ 0.5 |
| U7C G10A U19A G44C G67C | ≤ 0.5 |
| U7C C49A G67U | 0.59 |
| U7C C24A C61U | 0.543 |
| U7G A20C G41A G50A C60U C66G | ≤ 0.5 |
| U7C C61G A65G | 0.57 |
| U7C C61G A65C | ≤ 0.5 |
| U7G C11U G12C C33U | ≤ 0.5 |
| U7C U19A C62A G67C | ≤ 0.5 |
| U7C G41A A42C G50C A69U | 0.556 |
| U7C G25C C30G C33U A45G U47G G50C G63A | ≤ 0.5 |

| Variant | yeast fitness |
| --- | --- |
| U7C C46U U59G G67U | ≤ 0.5 |
| U7G A36G A45G C49U | 0.641 |
| U7G C55G G56C | 0.608 |
| U7C A70C | 0.742 |
| U7C A70U | 0.692 |
| U7C A21G G41C U53C U64A | ≤ 0.5 |
| U7G C27A A36C A42U U64G A70U | ≤ 0.5 |
| U7C A65G | 0.95 |
| U7C A65C | 0.912 |
| U7A U32A C61G | ≤ 0.5 |
| U7C U28A A37G C46U U47C | ≤ 0.5 |
| U7G C27G A40U G68C | ≤ 0.5 |
| U7G G9A | 0.827 |
| U7C C34G A36U A37U | ≤ 0.5 |
| U7C G41A A42C G50C A70C | ≤ 0.5 |
| U7C A36U C49G | 0.744 |
| U7C G68C A69U | 0.612 |
| U7G A14G U35G A43G U59A | 0.669 |
| U7C C46U C61A G63U G67A | ≤ 0.5 |
| U7C A42U A43G | 0.53 |
| U7C C31G G41A G52C C60U C62G C66G | ≤ 0.5 |
| U7C G10A C24G C34U A43U | ≤ 0.5 |
| U7C C11G U26C | ≤ 0.5 |
| U7C G51C A57U | ≤ 0.5 |

| Variant | yeast fitness |
| --- | --- |
| U7C C11U G39C A45U C61U | ≤ 0.5 |
| U7G A20G C60U C61G | ≤ 0.5 |
| U7C C46A G51A U53A C62A G68A | 0.579 |
| U7G C55G G63A G68C | 0.525 |
| U7C A20G A40U | 0.597 |
| U7A U28G C30A G52A | 0.595 |
| U7G A15U A45C C46U G56A G67C | ≤ 0.5 |
| U7C A21C C27U | ≤ 0.5 |
| U7A U16C G17A C29U C31A G51U C66G G67U | ≤ 0.5 |
| U7C G18C U59G | ≤ 0.5 |
| U7G A21U C29A C55A | 0.604 |
| U7G C62G | 0.603 |
| U7C C31G A65U | 0.664 |
| U7C G41A A42C G50C G67U | ≤ 0.5 |
| U7G A14U U19A C22U C61A U64A A69U | 0.543 |
| U7C G38A G58C | 0.648 |
| U7C C30U A37G C46U G52C C62G A70C | ≤ 0.5 |
| U7G C34G A36C C62G G68C | ≤ 0.5 |
| U7C C62U C66G | ≤ 0.5 |
| U7C C24A | 0.623 |
| U7C G23C G52A | 0.591 |
| U7C C11U G39C A45U G67A | ≤ 0.5 |
| U7C C22G A40U A69C | 0.574 |
| U7C C33U | 0.713 |

| Variant | yeast fitness |
| --- | --- |
| U7C G48C C61G A65U | ≤ 0.5 |
| U7C C27A U64G | ≤ 0.5 |
| U7C U16A U28A | ≤ 0.5 |
| U7A U47A C55G G68A | ≤ 0.5 |
| U7G A42G | 0.837 |
| U7G C33G G48C U64C | 0.531 |
| U7G C11U G58A | 0.589 |
| U7G C29A A69G | ≤ 0.5 |
| U7C C27U C29A G58C | ≤ 0.5 |
| U7C C55A | 0.567 |
| U7C C55G | 0.628 |
| U7C C11G U13A C29U A69U | ≤ 0.5 |
| U7C A40G G52A A65C | ≤ 0.5 |
| U7C C34U C55A A65G | ≤ 0.5 |
| U7G A15G C33G | ≤ 0.5 |
| U7C U35G U64C A70G | ≤ 0.5 |
| U7G C49U A65G | 0.83 |
| U7G A15C U16A C33G A37C C49A C61U | 0.525 |
| U7C A21U C24A C62U U64C | 0.661 |
| U7C A15G G17A A65C A70G | ≤ 0.5 |
| U7G C31U | 0.98 |
| U7A U16C G17A C34G A45C G52C | ≤ 0.5 |
| U7G A65G | 1.03 |
| U7C A14C G18A A43C A57U G63A | ≤ 0.5 |

| Variant | yeast fitness |
| --- | --- |
| U7C C31G C34U C55U G58A C61U | 0.666 |
| U7C G58C C66A | 0.584 |
| U7G C31G A36C | ≤ 0.5 |
| U7G C34A C46G A65C | 0.746 |
| U7C C46A | 0.798 |
| U7G A36U | 0.777 |
| U7G C61A | 0.708 |
| U7G A20G U32G A43C A45U | ≤ 0.5 |
| U7C C30G G58C C66U | ≤ 0.5 |
| U7G C30G G56A | 0.505 |
| U7C C33G A70G | 0.57 |
| U7G A14G U35G A43G | 0.557 |
| U7C A20G A37C C60G A65U A70C | ≤ 0.5 |
| U7C U32C A45U G67A | ≤ 0.5 |
| U7C A43U C49G | ≤ 0.5 |
| U7C U16C | 0.831 |
| U7G C30A A65C | 1.06 |
| U7G A15C C24U A43G G51A U54C | 0.634 |
| U7C U32A | 0.761 |
| U7C C61A | 0.678 |
| U7C A45C G50A C62U | 0.547 |
| U7C A20U A36G C62U | ≤ 0.5 |
| U7C A40G A43C | 0.77 |
